Compound activity (PubChem)
STAT1 activator = increases IFN-gamma driven STAT1 reporter signal | activation (% of control), % at 5.5 µM | NIH 3T3 STAT1-luciferase reporter, luminescence; 100% = IFN-gamma alone, no compound | AID 932 | actives 2.6% (n = 200,000);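 active = activation above the screen-wide mean activation plus 3 SD, cut at about 130% in these data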;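 note: raw ratio to IFN-gamma control signal so 100% means no change and 0% no light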
NF-kB expr up = compounds increasing NF-kB expression in human neuronal cells; NF-kB reporter expression; active compounds read high; AID 1239; fold change at 12.5 µM; actives 1.6% (n = 190,000); in the data active = fold change above about 3.3
STAT1 blocker = STAT1 signaling inhibition; inhibition, % at 5.5 µM; NIH 3T3 STAT1-luciferase reporter, IFN-gamma, luminescence; actives 0.35% (n = 200,000); AID 920;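 active = inhibition above a set limit, the mean inhibition across all tested compounds plus 3 SD, cut at about 34% in these data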;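 note: 0% = IFN-gamma with DMSO and 100% = IFN-gamma with 300 µM nifuroxazide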
STAT3 inh = inhibitors of IL-6 induced STAT3 signaling; AID 862; actives 0.89% (n = 190,000); U3A cells, IL-6 STAT3-luciferase reporter, luminescence; host cell line lacks STAT1; inhibition, % at 5.5 µM;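 active = inhibition above the mean inhibition across all screened compounds plus 3 SD, cut at about 44% in these data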;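 note: 0% = DMSO only wells and 100% = 100 µM nifuroxazide control wells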
APP 5'UTR act = activates APP 5'UTR luciferase reporter; SH-SY5Y APP 5'UTR luciferase reporter, luminescence; zero percent = DMSO vehicle wells; activation, % at 2 µM; actives 1% (n = 190,000);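 active = activation above a set limit, based on mean plus 3 SD of controls, cut at about 140% in these data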
STAT3 act = activators of IL-6 induced STAT3 signaling; U3A cells, IL-6 STAT3-luciferase reporter, luminescence; 100% = signal with IL-6 EC80 alone; activation (% of control), % at 5.6 µM; actives 0.91% (n = 190,000); AID 871;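 active = activation above the screen-wide mean of compound activation plus 3 SD, cut at about 130% in these data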;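 note: 0% = background luminescence of wells with medium and substrate only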
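Test system: STAT3-luciferase reporter U3A cells; Detection: reporter luminescence signal; Times: 1 h compound pre-exposure, 6 h IL-6 stimulation, 37 °C; Benchmarks: IL-6-only high control; Also added: IL-6 stimulus at 33 ng/mL final.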
Numbers without * were called inactive; . = no result shown. Rows were chosen to be rich in hits. Some 4.9% of all compounds tested hit in one or more screens of this group.

SMILES	STAT1 activator	NF-kB expr up	STAT1 blocker	STAT3 inh	APP 5'UTR act	STAT3 act
COc1ccc(C2CC(c3ccccc3)=NN2c2ccc(N)cc2)cc1 (configuration not stated)	141*	1.4	-46	21	7	86
Cc1ccc(-c2nnc(-c3cccc(Br)c3)o2)cc1	122	3.7*	-26	-19	109	120
CCOc1oc(-c2ccc(OC)cc2)nc1C(F)(F)F	100	1	0	12	0	90
CCn1cnc2cc(NCc3nc4ccccc4n3C)ccc21	124	5.5*	-26	22	146*	86
O=Cc1cc2ccccc2nc1SCc1ccc(Cl)c(Cl)c1	99	3.2	1	-17	-8	120
CC(C)CC(=O)Nc1ccc(C(=O)Nc2cccc(O)c2)cc1	132*	2	-36	3	68	108
O=C(c1n[nH]c2ccccc12)N1CCN(c2ccc(F)cc2)CC1	104	1.4	-5	14	41	90
COc1ccc(N=CC2=C(O)c3ccccc3C2=O)c(OC)c1	33	1	74*	99*	176*	15
COc1ccc(-n2c(C)nc3c(cnn3-c3ccc(C)cc3)c2=O)cc1	98	0.97	4	33	-5	76
O=C(Nc1ccc2nc(-c3ccccc3)[nH]c2c1)c1ccco1	105	0.55	-6	28	49	79
Oc1ccc(CN2CCN(c3ccccc3)CC2)c2cccnc12	93	0.85	2	-11	7	112
O=C(OCC(=O)N1c2ccccc2Sc2ccccc21)c1ccc[n+]([O-])c1	86	1	15	4	-1	101
CC(C(=O)Nc1ccccc1-c1ccccc1)N(C)Cc1nc2ccccc2c(=O)[nH]1 (configuration not stated)	98	1.1	2	0	3	102
Cc1ccc(-n2nc(C)c3c2OC(N)=C(C#N)C3c2ccncc2)cc1 (configuration not stated)	90	1.1	12	-25	14	125
COc1ccccc1NC(=O)CSc1nnc(-c2ccc(C)cc2)o1	110	.	-11	-6	181*	111
Cc1ccc2nc(-c3ccc(NC(=O)COC(=O)c4ccc(Br)o4)cc3)sc2c1	142*	5.3*	-46	43*	136*	62
COc1ccc2nc(/N=C(\N)NC(=O)N3c4ccccc4Sc4ccccc43)nc(C)c2c1	109	0.6	-10	8	2	93
Oc1ccc(-c2csc(NCc3ccco3)n2)cc1	114	3.7*	-16	9	24	97
CC(=O)Nc1ccc(-c2cc3ccccc3o2)cc1	141*	6.5*	-44	17	222*	92
O=C(NCc1ccccc1)c1noc2c1CCCCC2	130*	1.9	-33	-12	66	113
Oc1ccccc1-c1cc(-c2ccco2)[nH]n1	102	3.9*	-3	-30	115	132
Cc1nnc(SCC(=O)NC(C)(C)C)n1C1CCCCC1	102	0.85	-2	-1	-9	99
CCOC(=O)c1[nH]cnc1C(=O)Nc1ccc(Cl)cc1	118	1.2	-21	23	3	83
COc1cc(Cl)c(C)cc1NC(=O)c1ccc(S(C)(=O)=O)cc1	103	1.2	-4	19	29	86
CC(=O)N1CCCC(C(=O)c2ccc(Oc3ccccc3)cc2)C1 (configuration not stated)	103	1.9	-6	27	-13	79
SMILES	STAT1 activator	NF-kB expr up	STAT1 blocker	STAT3 inh	APP 5'UTR act	STAT3 act
Cc1ccc2nc(SCC(=O)c3c(C)[nH]c4ccccc34)[nH]c2c1	103	0.89	-3	13	3	92
S=c1[nH]nc(-c2cc3c(s2)-c2ccccc2CC3)o1	118	1.6	-19	-34	24	133
Cc1nn(-c2ccccc2)c(Cl)c1/C=N/NC(=O)OC(C)(C)C	139*	0.83	-43	-6	65	105
CC(C)NC(=S)Nc1ccc2nc3n(c(=O)c2c1)CCCCC3	98	1.2	2	-5	4	102
COc1ccc(-c2nn(C)c3sc(C(=O)N4CCOCC4)cc23)cc1OC	99	0.71	2	30	21	80
O=C(NNc1nc2cc3c(cc2s1)OCCO3)c1ccc(F)cc1	98	1.5	0	8	-17	94
CC(=O)/C(N=Nc1ccc2c(c1)OCO2)=C(\C)O	138*	1.1	-43	-6	37	108
O=C(Nc1ccccc1)Nc1cccc(Cl)c1	107	1.7	-9	-2	41	101
CC(=O)Nc1cccc(-c2cn3ccc(C)cc3n2)c1	129*	4.2*	-33	25	98	80
N/C(=N\OC(=O)CCCOc1ccc(Cl)cc1Cl)c1ccccn1	96	1	3	9	-12	99
O=c1c2ccccc2nnn1CSc1ncnc2ccccc12	82	2.3	20	-8	3	110
COc1ccc(NC(=S)NC(=O)c2ccc(Br)o2)cc1	147*	2.7	-54	4	32	100
Cc1[nH]n(-c2ccccc2)c(=O)c1C(c1ccc(O)c([N+](=O)[O-])c1)c1c(C)[nH]n(-c2ccccc2)c1=O	111	.	-12	-8	7	112
C=C1N(c2ccccc2)C(=O)OC1(C)C	103	1.4	-3	6	-14	94
O=C(Nc1nc2cc3c(cc2s1)OCCO3)c1ccncc1	132*	3.2	-34	27	153*	78
N#C/C(=C1/CCCCCN1)c1nc2ccccc2[nH]1	130*	2	-33	1	10	108
CCOC(=O)c1ccc(Nc2nc(=O)c3cccnc3s2)cc1	112	4.1*	-13	-18	19	119
CSc1cccc(NC(=O)Nc2ccc(Cl)cc2)c1	115	1.7	-17	12	11	92
S=c1[nH]nc(-c2ccccc2)n1/N=C/c1ccc(-c2ccccc2Cl)o1	99	4.5*	1	3	-5	102
Cc1ccc(CN2CN(S(=O)(=O)c3cccs3)c3nc4ccccc4nc32)cc1	142*	6.4*	-53	12	6	97
O=C(Cn1nc(-c2ccccc2)ccc1=O)Nc1ccc(N2CCN(C(=O)c3cccs3)CC2)cc1	102	0.99	-4	1	4	101
O=C(OCc1nc2ccccc2s1)c1ccccc1O	114	2.2	-15	-6	26	111
CCOc1cc(C2NN=C(c3ccccc3)S2)ccc1OCc1ccc(F)cc1 (configuration not stated)	133*	4.5*	-36	7	97	95
CCOC(=O)c1sc(NC(=O)c2ccc(CC)s2)nc1C	126	2.3	-29	5	29	99
Cc1ccc(CSc2nnc(-c3ccccn3)n2C)cc1	124	1.6	-27	6	23	99
